How the values were obtained:
[1] = pilot pharmacokinetic study in rats after intravenous administration; assay type: in vivo, rat
In short: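 Male Wistar rats (13–15 weeks, 200–220 g) were fasted overnight with free water access. They received 3 mg kg−1 i.v. in 0.9% saline. Under thiopental (70 mg kg−1), blood was taken by decapitation at 5, 10, 30, 60, 120 and 240 min (n = 5 per time). Serum was stored at −30 °C, then 100 µL was extracted into ethyl acetate with internal standard for LC–MS–MS. Non-compartmental analysis used mean concentrations: t1/2 = 0.693/λz, Cl = dose/AUC0-inf, Vss = D·AUMC/AUC².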

[2] = stability of DL76 in rat serum QC samples under storage and process conditions; assay type: in vitro ADME; conditions: bench top, post preparative, freeze/thaw, long term
[3] = target: human H3 receptor; conditions: read-out: hKi; human H3 receptor stably expressed in CHO-K1 cells; preliminary pharmacological studies; cited from earlier work
[4] = male, Wistar, rat, serum, iv, 3 mg/kg

In the case of `CC(C)(C)c1ccc(OCCCN2CCCCC2)cc1` [DL76, 1-[3-(4-tert-butylphenoxy)propyl]piperidine], the clearance [1, 4] is reported as 217 mL/min/kg, the half-life [1, 4] is reported as 1.41 h and the “serum concentration of DL76 in a representative rat serum sample” value ([1]; rat serum after i.v. 3 mg kg^−1, time not stated) is reported as 67.82 ng/mL. The “stability in rat serum (all storage and process tests)” value [2] was “good stability” and the Ki [3] was 0.022 ± 0.003 µM.

— publication PMC3073091 (Chromatographia, 2011)
